Results gathered from unrelated publications.
Each line is one published result; the experiments were not run side by side.
Observed: cell growth or viability

| SMILES | cell line | assay | setting | CC50 |
| --- | --- | --- | --- | --- |
| Cc1ccc(S(=O)(=O)Nc2ncc(-c3nc4ccccc4s3)c(N)n2)cc1 | BGM | – | – | 200 µg/mL |
| O[C@@H](c1cc(C(F)(F)F)nc2c(C(F)(F)F)cccc12)[C@H]1CCCCN1 | Huh-7 | MTT | 24 h | 15.9 µM |
| CCOP(=O)(OCC)[C@@H]1C[C@H](n2cc(-c3cccc(F)c3)nn2)ON1C | human T-lymphocyte | – | 72 h | > 250 µM |
| CCOc1ccc(-c2nc(CNCCc3ccc(F)cc3)cs2)cc1 | Huh-7 | MTT | 24 h | 87.8 µM |
| CCOP(=O)(OCC)[C@@H]1C[C@H](n2cc(Cn3cnc4c(N)ncnc43)nn2)ON1C (relative stereo) | human T-lymphocyte | – | 72 h | > 250 µM |
| Cc1ccc(C(=O)CNc2nc(NS(=O)(=O)c3ccccc3)ncc2-c2nc3ccccc3s2)cc1 | BGM | – | – | 170 µg/mL |
| CCOP(=O)(OCC)[C@@H]1C[C@H](n2cc(Cn3ccc(NC(C)=O)nc3=O)nn2)ON1C (racemic) | human T-lymphocyte | – | 72 h | > 250 µM |
| CC(C)OC(=O)C(C)(C)Oc1ccc(C(=O)c2ccc(Cl)cc2)cc1 | LX-2 | ATP luminescence | 48 h, serum-free | > 50 µM |
| COc1ccc(NC(=O)N2CCCCN3C[C@H](c4ccc(C#Cc5ccccc5)cc4)[C@@H]3C2)cc1 | HEK-293T | – | – | 25 µM |
| O=C(O)c1cc(-c2ccc(Br)cc2)nc2ccc(Cl)cc12 | Huh-7 | MTT | 24 h | 89.7 µM |
| COc1ccc(NC(=O)N2CCCCN3[C@H](CN(C)S(C)(=O)=O)[C@H](c4ccc(C#Cc5ccccc5)cc4)[C@@H]3C2)cc1 | HEK-293T | – | – | > 40 µM |
| CC(C)c1cc(Oc2c(Cl)cc(-n3nc(C#N)c(=O)[nH]c3=O)cc2Cl)n[nH]c1=O | LX-2 | ATP luminescence | 48 h, serum-free | > 50 µM |
| CO[C@H]1/C=C/O[C@@]2(C)Oc3c(C)c(O)c4c(O)c(c(/C=N/N5CCN(C)CC5)c(O)c4c3C2=O)NC(=O)/C(C)=C\C=C[C@H](C)[C@H](O)[C@@H](C)[C@@H](O)[C@@H](C)[C@H](OC(C)=O)[C@@H]1C | Huh-7 | MTT | 24 h | 304 µM |
| O=C1O[C@H]2[C@@H]3OC(=O)c4cc(O)c(O)c(O)c4-c4c(O)c(O)c5oc(=O)c6c(c(O)c(O)c7oc(=O)c4c5c76)-c4c(cc(O)c(O)c4O)C(=O)OC[C@H]3OC(O)[C@@H]2OC(=O)c2cc(O)c(O)c(O)c2-c2c1cc(O)c(O)c2O (mixture of isomers) | Huh-7 | MTT | – | > 5000 µM |
| CN1CCC(NCc2cccc(-c3ccc(S(=O)(=O)NCc4ccccc4)cc3)c2)CC1 | Huh-7 | MTT | 24 h | 6.84 µM |
| O=C(CNc1nc(NS(=O)(=O)c2ccccc2)ncc1-c1nc2ccccc2s1)c1ccc(Cl)cc1 | BGM | – | – | 220 µg/mL |
| CCOP(=O)(OCC)[C@@H]1C[C@@H](n2cc(Cn3ccc(=O)[nH]c3=O)nn2)ON1C (racemic) | human T-lymphocyte | – | 72 h | > 250 µM |
| O=C(O)CCCc1cc2cc(Cl)ccc2n1S(=O)(=O)c1ccc2ncsc2c1 | LX-2 | ATP luminescence | 48 h, serum-free | > 40 µM |
| O=C(O)c1ccc(-n2nc(-c3ccccc3O)nc2-c2ccccc2O)cc1 | Huh-7 | MTT | 24 h | > 200 µM |
| CCOP(=O)(OCC)[C@@H]1C[C@H](n2cc(Cn3cc(C)c(=O)[nH]c3=O)nn2)ON1C (racemic) | human T-lymphocyte | – | 72 h | > 250 µM |
| Cc1ccc(S(=O)(=O)Nc2nc(N)c(-c3nc4ccccc4s3)c(-c3ccc(Cl)cc3)n2)cc1 | BGM | – | – | 190 µg/mL |
| CCOP(=O)(OCC)[C@@H]1C[C@@H](n2cc(C(=O)OC)nn2)ON1C (relative stereo) | human T-lymphocyte | – | 72 h | > 250 µM |
| CC(C)Cn1c(=O)n(C)c(=O)c2c(-c3cncn3C)n(Cc3cccc4ccccc34)nc21 | Huh-7 | MTT | 24 h | > 200 µM |
| CCOP(=O)(OCC)[C@@H]1C[C@H](n2cc(-c3ccccn3)nn2)ON1C | human T-lymphocyte | – | 72 h | > 250 µM |
| NCCN(C(=O)c1ccc(Cl)cc1Cl)c1ccc(OCc2ccc(Cl)cc2)cc1 | Huh-7 | MTT | 24 h | 11.9 µM |
| CCOP(=O)(OCC)[C@@H]1C[C@H](n2cc(-c3nccn3C)nn2)ON1C | human T-lymphocyte | – | 72 h | > 250 µM |
| O=c1oc2c(O)c(O)cc3c(=O)oc4c(O)c(O)cc1c4c23 | Huh-7 | MTT | – | > 5000 µM |
